Screening data deposited in PubChem by several laboratories.
This is a sample that favours compounds with a hit; in the whole collection about 4% have one here.
FAS-TE inh = FAS thioesterase (human) inhibition | P49327 | recombinant FAS-TE, OMFH fluorogenic substrate, fluorescence endpoint | inhibition, % at 15 µM | 0.67% of 360,000 active | AID 602261;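 active = compounds whose normalised, plate-corrected inhibition of enzyme fluorescence in the single-dose primary screen is 50% or more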;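 note: 0% = DMSO with enzyme and 100% = substrate without enzyme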
GRIN3A LBD mod = modulators (binders) of human NR3A ligand-binding domain | NR3A LBD differential scanning fluorimetry, Tm shift; 0% = protein alone, 100% = glycine-bound protein | Tm shift relative to glycine control, % at 25 µM | 2.5% of 340,000 active | AID 1259313;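 active = melting temperature shift of at least 10% of the positive control shift, at one fixed dose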
Arr AP2 block = blocks beta-arrestin peptide binding to AP2 adaptin | FITC-arrestin peptide / GST-AP2 beads, flow cytometry; AP2 beta2 appendage carries R879A mutation | inhibition, % at 10 µM | 0.31% of 340,000 active | AID 504490;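 active = inhibition above a set limit, near 3 SD of compounds lacking own fluorescence, cut at about 54% in these data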;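 note: plate controls were DMSO wells for no effect and 5 µM unlabelled arrestin peptide for full effect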
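Measured by: flow cytometry, FL1 (488/535 nm); Material: AP2 appendage R879A on GSH beads; Evaluation: percent response; Timing: pre-incubation 12 min, peptide binding 1 h, room temperature; Also added: 50 nM FITC-arrestin peptide; Medium: PBS with 0.05% Tween 20 and 0.1% BSA.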
H9c2 protect = protects H9c2 cardiomyocytes from peroxide injury | H2O2 injury protection, ATPLite, 2 h | 0.63% of 360,000 active | protection from H2O2 cell death, % at 20 µM;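 active = compounds giving at least 50% protection of heart cells from peroxide-induced death in the single-dose screen, raw or plate-pattern-corrected value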;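 note: 0% = DMSO wells with peroxide and 100% = DMSO wells without peroxide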
SENP1 FRET inh = SENP1 (human) catalytic domain inhibition | inhibition, % at 10 µM | AID 624204 | recombinant SENP1 catalytic domain, CyPet-SUMO1-YPet FRET cleavage | 0.21% of 360,000 active | Q9P0U3;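 active = inhibition at least 30% at 10 µM, raw YFP signal under a set limit, fluorescence ratio 0.5 to 1.5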;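 note: 0% = enzyme with DMSO and 100% = no enzyme wells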
Target sequence (Q9P0U3 419-644 limits assumed): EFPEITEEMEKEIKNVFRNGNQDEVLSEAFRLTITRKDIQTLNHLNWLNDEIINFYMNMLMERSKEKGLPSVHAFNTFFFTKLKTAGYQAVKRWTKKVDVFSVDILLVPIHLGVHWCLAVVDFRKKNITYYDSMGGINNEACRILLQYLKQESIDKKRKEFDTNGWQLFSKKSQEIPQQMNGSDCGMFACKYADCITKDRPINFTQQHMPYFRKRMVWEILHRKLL
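System: Recombinant human SENP1 catalytic domain, His6-tagged | Incubation: Enzyme reaction for 50 min at room temperature, dark | Medium: Tris pH 8 with BME, BSA, NP40 and catalase | Also added: 25 nM SUMO1 FRET substrate | Compound: 10 µM single point, 0.5% DMSO | Measured by: FRET fluorescence in CFP and YFP emission channels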
hiPSC survival = hiPSC single-cell survival enhancement. ATPlite luminescence; 100% = ROCK inhibitor wells, 0% = DMSO. 0.044% of 360,000 active. AID 602274. survival enhancement, % at 20 µM; in the data active = survival enhancement above about 18%;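 note: cells exposed to compounds for 16 hours before the ATP read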
Starred values were filed as active, the others as inactive; / = not tested or not shown; ! = a repeat was not active.

SMILES | FAS-TE inh | GRIN3A LBD mod | Arr AP2 block | H9c2 protect | SENP1 FRET inh | hiPSC survival
OC[C@@H]1CN(Cc2ccc(F)cc2)C[C@H](n2cnc3c(N4CCN(c5ccccc5)CC4)ncnc32)O1 | 11 | / | / | 6 | -2 | -2
N#CCSc1nc2cc(C(=O)N3CCC(C(N)=O)CC3)ccc2c2nc3ccccc3n12 | -1 | -5 | -2 | 52* | 0 | 0
COc1cc(/C=N/NC(=O)c2cc(-c3cccc(Br)c3)nc3ccccc23)cc(OC)c1O | 6 | 13* | 27 | 33 | 2 | 0
CC(C)(C)c1cc(NC(=O)c2ccc(OC3CCCC3)cc2)no1 | 11 | 15* | -4 | -11 | 3 | 6
O=C(CC1SC(=Nc2cccc3ccccc23)N(Cc2ccccn2)C1=O)Nc1ccccc1Br (configuration not stated) | 44 | -2 | 0 | -12 | -12 | -1
CC(=O)c1sc(NC(=O)CCN2C(=O)c3ccccc3C2=O)nc1C | -7 | 17* | -12 | 25 | -1 | 1
COc1cc2c(c(OC)c1OC)-c1ccc(NCc3ccccc3)c(=O)cc1C(NC(C)=O)CC2 (configuration not stated) | 39 | / | / | 8 | -83 | -2
CCOC(=O)CC(=O)CSc1nc2c(c(C)c1C#N)CCC2 | 15 | 20* | -11 | 7 | -116 | 4
O=C(Nc1cccc(Br)c1)c1ccc2c(c1)SC1=NS(=O)(=O)CCN12 | 3 | 18* | -9 | -1 | 0 | 0
O=C(COC(=O)CNC(=O)c1ccccc1)Nc1ccc(F)c([N+](=O)[O-])c1 | 15 | 13* | 15 | 3 | 0 | 2
CC(CNC(=O)CC[C@H]1O[C@@H](n2cnc3c(NC(=O)c4ccccc4)ncnc32)[C@H](O)[C@@H]1O)c1ccccc1 (some centres not stated) | -10 | / | / | -6 | 3 | 1
CC(=O)NC(C)(c1ccccc1)c1nc(-c2cnc3ccccc3c2)cs1 (configuration not stated) | -11 | / | / | 2 | 2 | -2
CC(=O)Nc1ccc(Nc2nc3ccccc3nc2NS(=O)(=O)c2ccccc2)cc1 | -3 | 4 | -8 | 15 | -33 | 0
CCOc1ccc(S(=O)(=O)Nc2cccc(N(C)S(C)(=O)=O)c2)cc1 | -4 | 0 | 4 | -15 | 1 | 1
O=C(N/N=C/c1cn(-c2ccccc2)nc1-c1cccnc1)c1ccccc1 | 2 | -2 | -8 | 61* | 2 | 2
CC(=O)c1ccc(-c2ccc(C(=O)Nc3nc(-c4ccccn4)cs3)o2)cc1 | 3 | 11* | -5 | 99* | -12 | 2
COc1ccc(OC)c(NC(=O)c2cc3n(n2)C(C(F)(F)F)CC(c2ccc4c(c2)OCO4)N3)c1 (configuration not stated) | -5 | -3 | -7 | 2 | 2 | 0
CC(C)c1cc(C(C)C)n2nc(N)nc2n1 | -6 | 10* | 20 | -7 | 3 | 0
O=c1cc(-c2ccccc2)c2ccc(O)cc2o1 | 0 | 11* | -2 | 48 | -34 | 1
COc1ccc(CCNC(=O)CN2C(=O)NC(Cc3c[nH]c4ccccc34)C2=O)cc1 (configuration not stated) | -2 | 25* | 0 | 1 | 1 | 1
COCCNC(=O)C1CCCN(C(=O)c2ccc(SC(F)(F)F)cc2)CC1 (configuration not stated) | -6 | / | / | -4 | 2 | -2
CCOC(=O)c1sc(=S)n(Cc2ccccc2)c1C | 31 | 14* | 25 | -3 | 1 | 0
Cc1cc(N/N=C/c2ccc(O)cc2O)nc(-c2ccccc2O)n1 | 12 | 35* | 3 | 18 | 3 | -2
CC(=O)Nc1nc2ccc(NC(=O)c3ccco3)cc2s1 | -2 | -8 | -2 | 1 | 2 | -1
Cc1cc2nc(NC(=O)C3(C)CCN3C(=O)C(C)C)[nH]c2cc1C (configuration not stated) | -5 | / | / | 8 | 1 | 0
SMILES | FAS-TE inh | GRIN3A LBD mod | Arr AP2 block | H9c2 protect | SENP1 FRET inh | hiPSC survival
CCOC(=O)C(/C(C)=N/NC(=O)C1CC1c1ccccc1)C(C)C (configuration not stated) | -6 | 16* | 18 | -4 | 2 | 2
Cc1ccc(C(=O)Nn2c(N)c(S(=O)(=O)c3ccc(C)cc3)c3nc4ccccc4nc32)cc1 | 16 | 7 | 28 | 8 | -55 | 10
O=C(Nc1ccccc1)c1nc[nH]c1C(=O)NCCCNC(=O)c1[nH]cnc1C(=O)Nc1ccccc1 | 3 | 9 | 1 | 47 | 4 | 7
Cc1ccc(OCc2cc(C(=O)N3CCCCCCC3)no2)cc1C | 16 | 2 | -17 | -5 | 1 | 0
CC(=O)Nc1cccc(OCc2cccc([N+](=O)[O-])c2)c1 | 8 | 17* | -22 | -1 | -2 | -1
O=C(Nc1ccc(F)cc1)N(CCCN1CCOCC1)Cc1cc2cc3c(cc2[nH]c1=O)OCCO3 | -6 | 1 | 12 | 7 | 1 | 0
Cc1ccc(N2CCN(c3ccc(NCc4nc5ccccc5n4C)cc3)CC2)cc1 | 1 | 13* | 25 | -16 | -3 | 0
O=C1NC[C@H](Cc2ccccc2)N(C[C@@H]2CCCN2C[C@H](Cc2ccc(O)cc2)N2C[C@H](Cc3ccccc3)N(CCc3ccccc3)C(=O)C2=O)C1=O | 1 | / | / | / | 0 | 0
Cc1cc(Cl)ccc1OCCCC(=O)NNC(=O)c1ccccc1O | 42 | -3 | 2 | 55* | 1 | 0
COC(=O)c1sc(NC(=O)/C=C/c2ccc(C)cc2)nc1C | -3 | 23* | 5 | 2 | 1 | 1
O=C(Nc1cn(-c2ccccc2)nc1-c1ccc(Cl)cc1)c1ccccc1 | 29 | 7 | -3 | -7 | 4 | -1
COc1cc2c(cc1NC(=O)c1cccc([N+](=O)[O-])c1)oc1ccccc12 | -11 | 3 | -11 | -29 | 3 | 3
COc1ccc(/C=N/NC(=O)c2cccnc2)cc1O | -2 | 1 | -9 | -3 | 3 | 0
COc1cccc(NC(=O)c2cccs2)c1 | -3 | 26* | 4 | -6 | 3 | -3
Oc1ccc(C2CNCCc3c2cc(O)c(O)c3Cl)cc1 (configuration not stated) | 2 | 0 | -1 | 58*! | 5 | 3
COc1ccc(-c2csc(C(C)(O)c3cccc(F)c3)n2)cn1 (configuration not stated) | 4 | / | / | -4 | 0 | 5
Cc1ccc(S(=O)(=O)N2C3CCCCC3O[C@H]2CC(=O)c2cccs2)cc1 (some centres not stated) | / | / | / | / | 0 | /
COc1ccc(OC)c(Nc2cc3ccccc3c(=O)[nH]2)c1 | 26 | 0 | 11 | 54* | -41 | 3
O=C(O)COc1ccccc1/C=N/NC(=O)/C(=C\c1ccc2c(c1)OCO2)NC(=O)c1ccccc1 | 2 | 191* | -21 | 5 | -82 | 4
COc1ccc(C(=O)N2CCCC(Nc3ccc(C)c(C)c3)C2)c(OC)n1 (configuration not stated) | -1 | 32* | 4 | 7 | -2 | 0
